# Results from ChEMBL document CHEMBL4052582, “A Versatile Method to Determine the Cellular Bioavailability of Small-Molecule Inhibitors” (J Med Chem, 2017).
# Tests used:
# MDA-MB-231 = assay: Antiproliferative activity against human MDA-MB-231 cells after 72 hrs by MTS assay; type: functional, cell-based; settings: MDA-MB-231, 72 h
# [1] = Drug uptake in human MDA-MB-231 cells assessed per million cells at 2 uM in presence of 1% FBS after 24 hrs incubation by HPLC-MS analysis; type: ADME, cell-based; settings: mda-mb-231, 24 h
# Outline: (§1)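 MDA-MB-231 cells grown in T-25 flasks in DMEM/10% FBS to ~70% confluency, then given fresh DMEM with the stated FBS plus inhibitor (0.02% DMSO final), 37 °C, 24 h. Cells washed with cold PBS ×3, extracted overnight at 4 °C with cold MeCN/MeOH 1:1, centrifuged, quantified by HPLC against calibration curves, corrected for dilution, cell number and solvent extraction efficiency; nmol per million cells; triplicate, mean ± SD.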
# [2] = Drug uptake in human MDA-MB-231 cells assessed per million cells at 2 uM in presence of 5% FBS after 24 hrs incubation by HPLC-MS analysis; type: ADME, cell-based; settings: mda-mb-231, 24 h; outline: as §1
# [3] = Drug accumulation in human MDA-MB-231 cells at 2 uM in presence of 5% FBS after 24 hrs incubation by HPLC-MS analysis; type: ADME, cell-based; settings: mda-mb-231, 24 h; outline: as §1
# [4] = Drug uptake in human MDA-MB-231 cells assessed per million cells preincubated for 6 hrs followed by solvent addition measured after overnight incubation at 4 degC by HPLC-MS analysis; type: ADME, cell-based; settings: mda-mb-231, 6 h
# [5] = Drug uptake in human MDA-MB-231 cells assessed per million cells preincubated for 6 hrs followed by trypsin-EDTA digestion for 2 mins measured after overnight incubation at 4 degC by HPLC-MS analysis; type: ADME, cell-based; settings: mda-mb-231, 2 min
# Outline: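 After 6 h inhibitor exposure at 37 °C, MDA-MB-231 cells washed three times with ice-cold PBS, detached with 0.25% trypsin/1 mM EDTA in PBS for 2 min at 37 °C, resuspended in cold DMEM, washed once in ice-cold PBS, extracted with cold MeCN/MeOH 1:1, HPLC quantified; triplicate, mean ± SD divided by extraction efficiency.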
# [6] = Drug uptake in human MDA-MB-231 cells assessed as cell bound drug level per million cells at 2 uM in presence of 5% FBS after 6 hrs at 4 degC by HPLC-MS analysis; type: ADME, cell-based; settings: mda-mb-231, 6 h
# Outline: (§2)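 Confluent (~70%) MDA-MB-231 cells given inhibitor in 5 mL cold DMEM with 0.02% DMSO (10% FBS for BRD-targeting inhibitors, 5% FBS for β-catenin/BCL9 inhibitors), held at 4 °C for 6 h; then washed, extracted overnight at 4 °C in MeCN/MeOH 1:1, HPLC quantified; triplicate, mean ± SD divided by solvent extraction efficiency.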
# [7] = Apparent permeability at 200 uM after 5 hrs by PAMPA; type: physicochemical
# Outline: (§3)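 Artificial membrane of 1% egg lecithin in n-dodecane on a filter plate; compound at 200 μM on donor side, 5 h at room temperature; compound quantified by HPLC/DAD; percent transport and apparent permeability calculated from previously published equations.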
# [8] = Permeability assessed as drug transport at 200 uM after 5 hrs by PAMPA; type: physicochemical; outline: as §3
# [9] = Solubility of the compound in DMEM medium up to 200 uM; type: physicochemical
# [10] = Stability of the compound in DMEM medium assessed as parent compound remaining at 100 uM after 72 hrs in absence of 10% FBS by HPLC method
# Outline: (§4)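 Compound added at 100 μM final (0.02% v/v DMSO) to 5 mL DMEM with or without 10% FBS in T-25 flasks, no cells; incubated 37 °C in CO2 incubator for 3–72 h. Aliquots drawn at each time point and analysed by HPLC; parent remaining taken from chromatogram AUC relative to starting time point. Triplicate.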
# [11] = Stability of the compound in DMEM medium assessed as parent compound remaining at 100 uM after 72 hrs in presence of 10% FBS by HPLC method
# Outline: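 Compound at 100 μM final (0.02% DMSO) in 5 mL DMEM with or without 10% FBS, cell-free in T-25 flasks, 37 °C in CO2 incubator for 3–72 h. Aliquots analysed by HPLC. Percent remaining derived from chromatogram AUC relative to starting time point. Triplicate.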
# [12] = Retention time of the compound by HPLC/DAD analysis
# Outline: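 Agilent HPLC with DAD, detection at 254/355 nm or 235/355 nm. Kromasil C18 column (4.6 × 250 mm), 20 μL injection. Gradient from H2O (0.1% TFA) to 50:50 MeCN over 0–18 min, then to 100% MeCN by 20 min, held to 25 min, at 1.5 mL/min.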
# [13] = Drug uptake in human MDA-MB-231 cells assessed as intracellular concentration at 0.0103 umol in presence of 5% FBS after 24 hrs by HPLC-MS analysis; type: ADME, cell-based; settings: mda-mb-231, 24 h; outline: as §1
# [14] = Drug uptake in human MDA-MB-231 cells assessed as extracted concentration at 2 uM after 24 hrs by HPLC-MS analysis; type: ADME, cell-based; settings: mda-mb-231, 24 h
# Outline: (§5)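 MDA-MB-231 cells at ~70% confluency in T-25 flasks exposed to a range of inhibitor input concentrations in DMEM with FBS, 0.02% DMSO, 37 °C, 24 h; cold PBS washes, overnight MeCN/MeOH 1:1 extraction at 4 °C, HPLC quantification against calibration curves with extraction-efficiency correction.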
# [15] = Drug uptake in human MDA-MB-231 cells assessed as extracted concentration at 20 uM after 24 hrs by HPLC-MS analysis; type: ADME, cell-based; settings: mda-mb-231, 24 h; outline: as §5
# [16] = Drug uptake in human MDA-MB-231 cells assessed as extracted concentration at 0.2 uM after 24 hrs by HPLC-MS analysis; type: ADME, cell-based; settings: mda-mb-231, 24 h; outline: as §5
# [17] = Drug uptake in human MDA-MB-231 cells assessed as non specific binding with culture plate at 2 uM in presence of 5% FBS after 6 hrs at 4 degC by HPLC-MS analysis; type: ADME, cell-based; settings: mda-mb-231, 6 h
# [18] = Drug uptake in human MDA-MB-231 cells after 6 hrs in presence of 5% FBS by HPLC-MS analysis; type: ADME, cell-based; settings: mda-mb-231, 6 h
# Outline: (§6)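 MDA-MB-231 cells at ~70% confluency in T-25 flasks, incubated 6 h at 37 °C with inhibitor in DMEM containing the stated FBS (0.02% DMSO). Parallel 6 h incubation at 4 °C in cold DMEM used to measure nonspecific cell-bound amount. Accurate intracellular moles = 37 °C value minus 4 °C value. Extraction with MeCN/MeOH 1:1, HPLC quantification, corrected for extraction efficiency. Triplicate.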
# [19] = Stability in human MDA-MB-231 cells at 2 uM after 72 hrs by HPLC-MS analysis; type: ADME, cell-based; settings: mda-mb-231, 72 h
# Outline: (§7)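 Time course: inhibitor added to ~70%-confluent MDA-MB-231 cells in T-25 flasks, in 5 mL DMEM plus FBS (0.02% DMSO), incubated at 37 °C for 3–72 h. At each time point cells washed with cold PBS and extracted with cold MeCN/MeOH 1:1 overnight at 4 °C. Intracellular moles per million cells determined by HPLC calibration.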
# [20] = Drug uptake in human MDA-MB-231 cells assessed per million cells at 10 uM in presence of 1% FBS after 24 hrs incubation by HPLC-MS analysis; type: ADME, cell-based; settings: mda-mb-231, 24 h; outline: as §1
# [21] = Drug uptake in human MDA-MB-231 cells assessed per million cells at 10 uM in presence of 5% FBS after 24 hrs incubation by HPLC-MS analysis; type: ADME, cell-based; settings: mda-mb-231, 24 h; outline: as §1
# [22] = Drug uptake in human MDA-MB-231 cells assessed per million cells at 10 uM in presence of 10% FBS after 24 hrs incubation by HPLC-MS analysis; type: ADME, cell-based; settings: mda-mb-231, 24 h; outline: as §1
# [23] = Drug accumulation in human MDA-MB-231 cells at 10 uM in presence of 10% FBS after 24 hrs incubation by HPLC-MS analysis; type: ADME, cell-based; settings: mda-mb-231, 24 h; outline: as §1
# [24] = Drug uptake in human MDA-MB-231 cells assessed as extracellular concentration at 0.065 umol in presence of 10% FBS after 24 hrs by HPLC-MS analysis; type: ADME, cell-based; settings: mda-mb-231, 24 h
# Outline: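 MDA-MB-231 cells incubated 24 h at 37 °C with inhibitor in 5 mL DMEM with the stated FBS. Media plus cold PBS washes pooled, dried; cells extracted with MeCN/MeOH 1:1; HPLC peak areas of both fractions compared by mass balance with the input moles added to medium.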
# [25] = Drug uptake in human MDA-MB-231 cells assessed as intracellular concentration at 0.065 umol in presence of 10% FBS after 24 hrs by HPLC-MS analysis; type: ADME, cell-based; settings: mda-mb-231, 24 h; outline: as §1
# [26] = Drug uptake in human MDA-MB-231 cells assessed as extracted concentration at 1 uM after 24 hrs by HPLC-MS analysis; type: ADME, cell-based; settings: mda-mb-231, 24 h; outline: as §5
# [27] = Drug uptake in human MDA-MB-231 cells assessed as extracted concentration at 10 uM after 24 hrs by HPLC-MS analysis; type: ADME, cell-based; settings: mda-mb-231, 24 h; outline: as §5
# [28] = Drug uptake in human MDA-MB-231 cells assessed as extracted concentration at 100 uM after 24 hrs by HPLC-MS analysis; type: ADME, cell-based; settings: mda-mb-231, 24 h; outline: as §5
# [29] = Drug uptake in human MDA-MB-231 cells assessed per million cells at 10 uM in presence of 5% FBS after 6 hrs at 4 degC by HPLC-MS analysis; type: ADME, cell-based; settings: mda-mb-231, 6 h; outline: as §2
# [30] = Drug uptake in human MDA-MB-231 cells after 6 hrs in presence of 10% FBS by HPLC-MS analysis; type: ADME, cell-based; settings: mda-mb-231, 6 h; outline: as §6
# [31] = Stability in human MDA-MB-231 cells at 10 uM after 72 hrs by HPLC-MS analysis; type: ADME, cell-based; settings: mda-mb-231, 72 h; outline: as §7
# [32] = Stability of the compound in DMEM medium assessed as parent compound remaining at 100 uM after 24 hrs in presence of 10% FBS by HPLC method; outline: as §4
compound,measurement,setting,value
Cl.Cl.O=C(Nc1ccc(O[C@H]2CCNC2)c(-c2ccc(F)cc2)c1)c1ccc(O[C@H]2CCNC2)c(-c2ccc(F)c(F)c2)c1,IC50,MDA-MB-231,2300 nM
same,Drug uptake,[1],6.1 nmol
same,Drug uptake,[2],6.5 nmol
same,Drug uptake,[3],98%
same,Drug uptake,[4],6.7 nmol
same,Drug uptake,[5],5.5 nmol
same,Drug uptake,[6],1 nmol
same,"Papp at 5 h, 200 µM",[7],0.13 ×10⁻⁶ cm/s
same,Drug transport,[8],0.2%
same,solubility,[9],Soluble
same,Stability,[10],47%
same,Stability,[11],70%
same,Retention time,[12],15.8 min
same,Drug uptake,[13],0.0101 µmol
same,Drug uptake,[14],0.076 µM
same,Drug uptake,[15],0.128 µM
same,Drug uptake,[16],0.022 µM
same,Drug uptake,[17],4%
same,Drug uptake,[18],Dose-dependent effect
same,Stability,[19],Stable
CC(=O)c1cc(-c2cc(C(=O)NC3CC3)ccc2C)c2ncccn12,Drug uptake,[20],0.069 nmol
same,Drug uptake,[21],0.074 nmol
same,Drug uptake,[22],0.12 nmol
same,Drug uptake,[23],2%
same,Drug uptake,[4],0.11 nmol
same,Drug uptake,[5],0.038 nmol
same,Drug uptake,[6],0.085 nmol
same,"Papp at 5 h, 200 µM",[7],14.3 ×10⁻⁶ cm/s
same,Drug transport,[8],32.3%
same,solubility,[9],Soluble
same,Stability,[10],94%
same,Stability,[11],Unstable
same,Retention time,[12],16.4 min
same,Drug uptake,[24],0.059 µmol
same,Drug uptake,[25],0.0012 µmol
same,Drug uptake,[26],0.035 µM
same,Drug uptake,[27],0.1 µM
same,Drug uptake,[28],0.665 µM
same,Drug uptake,[29],0.025 nmol
same,Drug uptake,[30],Dose-dependent effect
same,Stability,[31],Stable
same,Stability,[32],94%
